Consider 16 molecules from ChEMBL document CHEMBL2429762, “Structure-activity relationship study of indole-2-carboxamides identifies a potent allosteric modulator for the cannabinoid receptor 1 (CB1)” (J Med Chem, 2013).

The source made the active and inactive calls. No cut-off for these calls is given here.

In the first test the target is Cannabinoid receptor 1 (Homo sapiens) (UniProt P21554). As to the kind of experiment: Antagonist activity CB1 receptor (unknown origin) expressed in HEK293 cell membranes assessed as inhibition of CP55,940-induced [35S]GTPgammaS binding at 1 uM after 60 mins by liquid scintillation counting analysis relative to control. In kind it is functional. Summed up: (§1)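 Wild-type CB1 HEK293 membranes (7.5 μg) were incubated 60 min at 30 °C in 50 mM Tris-HCl pH 7.4, 3 mM MgCl2, 0.2 mM EGTA, 100 mM NaCl, 0.1% BSA, 10 μM GDP and 0.1 nM [35S]GTPγS. CP55,940 was given at ≥9 concentrations (100 pM–100 μM), with or without modulator. Nonspecific binding was taken with 10 μM GTPγS. Samples were filtered and counted by scintillation. Runs were in duplicate, ≥3 experiments.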
Cannabinoid receptor 1 (Homo sapiens), sequence (P21554 whole entry): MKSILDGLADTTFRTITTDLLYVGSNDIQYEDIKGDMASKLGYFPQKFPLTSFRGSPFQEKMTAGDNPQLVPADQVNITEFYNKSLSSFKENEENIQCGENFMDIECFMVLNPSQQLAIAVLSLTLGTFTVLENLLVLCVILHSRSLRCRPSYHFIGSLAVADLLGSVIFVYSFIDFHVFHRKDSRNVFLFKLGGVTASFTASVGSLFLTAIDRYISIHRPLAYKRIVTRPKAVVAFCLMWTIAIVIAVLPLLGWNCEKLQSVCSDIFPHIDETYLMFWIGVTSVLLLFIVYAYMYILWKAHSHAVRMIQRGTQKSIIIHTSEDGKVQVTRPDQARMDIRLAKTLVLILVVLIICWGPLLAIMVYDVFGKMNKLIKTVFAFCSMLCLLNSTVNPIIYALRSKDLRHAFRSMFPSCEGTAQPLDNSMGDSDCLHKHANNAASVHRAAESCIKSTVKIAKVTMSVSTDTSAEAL
For orientation: Binding of GTPγS marks nucleotide exchange on a G protein.
On to `CCCCCc1c(C(=O)NCCc2ccc(N(C)C)cc2)[nH]c2ccc(Cl)cc12`, for which the Emax is 36 fmol/mg.

For another test the target is unchanged. As to the kind of experiment: Antagonist activity CB1 receptor (unknown origin) expressed in HEK293 cell membranes assessed as inhibition of CP55,940-induced [35S]GTPgammaS binding at 10 uM after 60 mins by liquid scintillation counting analysis relative to control. In kind it is functional. The procedure, abridged:
as §1
On to `CCCCCCCCCc1c(C(=O)NCCc2ccc(N3CCCCC3)cc2)[nH]c2ccc(Cl)cc12`, for which the inhibition entry was “Active”.
With `CCCCCc1c(C(=O)NCCc2ccc(N3CCOCC3)cc2)[nH]c2ccc(Cl)cc12`, the inhibition result was “Active”.
Still for that read-out and setting: with `CCc1c(C(=O)NCCc2ccc(N3CCCCC3)cc2)oc2ccc(Cl)cc12` the entry was “Active”.

Another test has the same target. As to the kind of experiment: Antagonist activity CB1 receptor (unknown origin) expressed in HEK293 cell membranes assessed as inhibition of CP55,940-induced [35S]GTPgammaS binding at 0.1 uM after 60 mins by liquid scintillation counting analysis (reference value: […] +/- […] fmol/mg). The test is classed as functional.
In the case of `CCCCCc1c(C(=O)NCCc2ccc(N(C)C)cc2)[nH]c2ccc(Cl)cc12`, the Emax was determined as 53.4 fmol/mg.

For the next test the target is unchanged. Description: Antagonist activity CB1 receptor (unknown origin) expressed in HEK293 cell membranes assessed as inhibition of [35S]GTPgammaS binding after 60 mins by liquid scintillation counting analysis. The test is classed as functional. Summed up: (§2)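 Basal [35S]GTPγS binding was measured with no orthosteric agonist on wild-type CB1 HEK293 membranes (7.5 μg), 60 min at 30 °C. Buffer was Tris pH 7.4 with MgCl2, EGTA, NaCl and BSA, plus 5 μM GDP and 0.1 nM [35S]GTPγS, and modulator added. Nonspecific binding was taken with 10 μM GTPγS. Mock-transfected membranes gave the non-CB1 binding. Samples were filtered and counted by scintillation. Runs were in duplicate, ≥3 experiments; one-way ANOVA with Bonferroni test was applied.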
As for `CCCCCc1c(C(=O)NCCc2ccc(N(C)C)cc2)[nH]c2ccc(Cl)cc12`, the inhibition entry was “Dose-dependent effect”.

Another test shares this target. As to the kind of experiment: Antagonist activity CB1 receptor (unknown origin) expressed in HEK293 cell membranes assessed as inhibition of [35S]GTPgammaS binding at 10 uM after 60 mins by liquid scintillation counting analysis. The test is classed as functional. The procedure, abridged:
as §2
Take `CCCCCc1c(C(=O)NCCc2ccc(N(C)C)cc2)[nH]c2ccc(Cl)cc12`: the inhibition entry is “Active”.

For another test the target is unchanged. As to the kind of experiment: Positive allosteric modulation of CB1 receptor (unknown origin) expressed in HEK293 cell membranes assessed as stimulation of [3H]CP55,940 binding after 60 mins by liquid scintillation counting analysis. The procedure, abridged:
(§3)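 Nonspecific binding was taken with 1 μM unlabeled CP55,940. Samples were filtered on GF/C and counted by scintillation. Runs were in duplicate, ≥3 experiments. α and KB came from nonlinear regression to the allosteric ternary complex model, with [A] and KA fixed.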
For the molecule `CCCCCc1c(C(=O)NCCc2ccc(N(C)C)cc2)[nH]c2ccc(Cl)cc12`, the Kb was determined as 167 nM.
The same measure, in the same setting: with `CCCCCCCc1c(C(=O)NCCc2ccc(N3CCCCC3)cc2)[nH]c2ccc(Cl)cc12` the figure was 651 nM.
Take `CCc1c(C(=O)NCCc2ccc(N(C)C)cc2)[nH]c2ccc(Cl)cc12`: the Kb was determined as 207 nM.
Consider `CCCCCc1c(C(=O)NC(CO)Cc2ccc(N(C)C)cc2)[nH]c2ccc(Cl)cc12` (stereo not given), for which the Kb was found to be 1020 nM.
Still for that read-out and setting: with `O=C(NCCc1ccc(N2CCCCC2)cc1)c1[nH]c2ccc(Cl)cc2c1Cc1ccccc1` the figure was 1070 nM.
The same measure, in the same setting: with `CCc1c(C(=O)NCCc2ccc(N(C)C)cc2)oc2ccc(Cl)cc12` the figure was 627 nM; with `CCCCCCCCCc1c(C(=O)NCCc2ccc(N3CCCCC3)cc2)[nH]c2ccc(Cl)cc12`, 260 nM.
For `CCCCCc1c(C(=O)NCCc2ccc(N3CCOCC3)cc2)[nH]c2ccc(Cl)cc12`, the Kb worked out at 508 nM.
The same measure, in the same setting: with `CCc1c(C(=O)NCCc2ccc(N3CCCCC3)cc2)[nH]c2ccc(Cl)cc12` the figure was 217 nM; with `CCCCCc1c(C(=O)NCCc2ccc(Oc3ccccc3)cc2)[nH]c2ccc(Cl)cc12`, 2340 nM; with `CCc1c(C(=O)NCCc2ccc(N3CCCCC3)cc2)oc2ccc(Cl)cc12`, 2590 nM.
The same measure, in the same setting: with `O=C(NCCc1ccc(N2CCCCC2)cc1)c1[nH]c2ccc(Cl)cc2c1CC1CCCCC1` the figure was 2410 nM.

A further test has the same target. Description: Antagonist activity CB1 receptor (unknown origin) expressed in HEK293 cell membranes assessed as inhibition of CP55,940-induced [35S]GTPgammaS binding at 3.2 uM after 60 mins by liquid scintillation counting analysis relative to control. In kind it is functional. The procedure, abridged: as §1
For `CCCCCCCCCc1c(C(=O)NCCc2ccc(N3CCCCC3)cc2)[nH]c2ccc(Cl)cc12`, the Emax stood at 61.4 fmol/mg.
On the same count and under the same terms, with `CCCCCc1c(C(=O)NCCc2ccc(N3CCOCC3)cc2)[nH]c2ccc(Cl)cc12` the figure was 58.2 fmol/mg.
As for `CCc1c(C(=O)NCCc2ccc(N3CCCCC3)cc2)oc2ccc(Cl)cc12`, the Emax stood at 59.5 fmol/mg.

A further test has the same target. As to the kind of experiment: Allosteric modulation of CB1 receptor (unknown origin) expressed in HEK293 cell membranes assessed as stimulation of [3H]CP55,940 binding up to 32 uM after 60 mins by liquid scintillation counting analysis. Summed up:
as §3
As to `O=C(NCCc1ccc(N2CCCCC2)cc1)c1cc2cc(Cl)ccc2o1`, the result was inactive.
On to `CN(C)c1ccc(CCNC(=O)c2cc3cc(Cl)ccc3o2)cc1`, for which the result was inactive.
As for `O=C(NCCc1ccc(N2CCCCC2)cc1)c1[nH]c2ccc(Cl)cc2c1-c1ccccc1`, the outcome was inactive.
For `CCCCCc1c(C(=O)NCc2ccc(N3CCCCC3)cc2)[nH]c2ccc(Cl)cc12`, the result was inactive.

For a further test the target is unchanged. Description: Antagonist activity CB1 receptor (unknown origin) expressed in HEK293 cell membranes assessed as inhibition of CP55,940-induced [35S]GTPgammaS binding after 60 mins by liquid scintillation counting analysis. In kind it is functional. The procedure, abridged:
as §1
As for `CCCCCc1c(C(=O)NCCc2ccc(N(C)C)cc2)[nH]c2ccc(Cl)cc12`, the inhibition result is “Dose-dependent effect”.
On the same count and under the same terms, with `CCCCCCCCCc1c(C(=O)NCCc2ccc(N3CCCCC3)cc2)[nH]c2ccc(Cl)cc12` the entry was “Dose-dependent effect”; with `CCCCCc1c(C(=O)NCCc2ccc(N3CCOCC3)cc2)[nH]c2ccc(Cl)cc12`, “Dose-dependent effect”; with `CCc1c(C(=O)NCCc2ccc(N3CCCCC3)cc2)oc2ccc(Cl)cc12`, “Dose-dependent effect”.
